For data set [1], the system named is Staphylococcus aureus. Nature of the data set: Antibacterial activity against methicillin-resistant Staphylococcus aureus CBD-635 at 50 ug/mL. It is filed as functional, organism-based. Put shortly:
(§1)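 CLSI microbroth dilution in undiluted Müller–Hinton broth; peptides dissolved in DMSO and diluted in medium to 1% DMSO (v/v) final. Each agent tested at a fixed concentration against the ESKAPE clinical isolate. Controls: medium alone, inoculum without drug, and inoculum with methicillin, vancomycin, nisin, colistin or bacitracin. Run in triplicate.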

Data set [2] relates to Staphylococcus aureus. Nature of the data set: Antibacterial activity against methicillin-resistant Staphylococcus aureus CBD-635 at 100 ug/mL. The format is functional, organism-based. The method in brief: as §1
Data set [3] relates to Staphylococcus aureus. Nature of the data set: Antibacterial activity against methicillin-resistant Staphylococcus aureus CBD-635 at 35 ug/mL. It is filed as functional, organism-based. The method in brief:
as §1

Data set [4] concerns Enterococcus faecium. Nature of the data set: Antibacterial activity against vancomycin-resistant Enterococcus faecium USF-1449 at 50 ug/mL. It is filed as functional, organism-based. The method in brief: as §1
The subject of data set [5] is Acinetobacter baumannii. Nature of the data set: Antibacterial activity against Acinetobacter baumannii USF-1403 at 25 ug/mL. It is filed as functional, organism-based. Put shortly: (§2)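 Broth microdilution per CLSI in undiluted Müller–Hinton broth. Compounds were dissolved in DMSO and diluted to a final 1% DMSO (v/v). Plates included medium-only and no-drug growth controls, plus methicillin, vancomycin, nisin, colistin and bacitracin. Triplicate runs.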

In data set [6] the test system is Pseudomonas aeruginosa. Nature of the data set: Antibacterial activity against Pseudomonas aeruginosa USF-1423 at 25 ug/mL. The format is functional, organism-based. Put shortly:
as §2

The subject of data set [7] is Acinetobacter baumannii. Nature of the data set: Antibacterial activity against Acinetobacter baumannii USF-1403 at 100 ug/mL. It is filed as functional, organism-based. The method in brief:
as §2

The subject of data set [8] is Pseudomonas aeruginosa. Nature of the data set: Antibacterial activity against Pseudomonas aeruginosa USF-1423 at 100 ug/mL. The format is functional, organism-based. Put shortly: as §2
Data set [9] deals with Enterococcus faecium. Nature of the data set: Antibacterial activity against vancomycin-resistant Enterococcus faecium USF-1449 at 25 ug/mL. It is filed as functional, organism-based. The method in brief:
as §1

Data set [10] concerns Enterococcus faecium. Nature of the data set: Antibacterial activity against vancomycin-resistant Enterococcus faecium USF-1449 at 100 ug/mL. The format is functional, organism-based. The method in brief:
as §1

In data set [11] the test system is Enterobacter cloacae. Nature of the data set: Antibacterial activity against carbapenem-resistant Enterobacter cloacae USF-1454 at 100 ug/mL. The format is functional, organism-based. Put shortly: as §1
Data set [12] deals with Pseudomonas aeruginosa. Nature of the data set: Antibacterial activity against Pseudomonas aeruginosa USF-1423 at 5 ug/mL. It is filed as functional, organism-based. Put shortly:
as §2

Data set [13] concerns Enterobacter cloacae. Nature of the data set: Antibacterial activity against carbapenem-resistant Enterobacter cloacae USF-1454 at 50 ug/mL. It is filed as functional, organism-based. Put shortly:
as §1

Data set [14] relates to Pseudomonas aeruginosa. Nature of the data set: Antibacterial activity against Pseudomonas aeruginosa USF-1423 at 50 ug/mL. The format is functional, organism-based. The method in brief:
as §2

For data set [15], the system named is Acinetobacter baumannii. Nature of the data set: Antibacterial activity against Acinetobacter baumannii USF-1403 at 50 ug/mL. The format is functional, organism-based. Put shortly:
as §2

In data set [16] the test system is Enterobacter cloacae. Nature of the data set: Antibacterial activity against carbapenem-resistant Enterobacter cloacae USF-1454 at 25 ug/mL. The format is functional, organism-based. Put shortly:
as §1

Data set [17] deals with Acinetobacter baumannii. Nature of the data set: Antibacterial activity against Acinetobacter baumannii USF-1403 at 10 ug/mL. The format is functional, organism-based. The method in brief:
as §2

Data set [18] has as its system Enterococcus faecium. Nature of the data set: Antibacterial activity against vancomycin-resistant Enterococcus faecium USF-1449 at 10 ug/mL. The format is functional, organism-based. Put shortly:
as §1

The subject of data set [19] is Pseudomonas aeruginosa. Nature of the data set: Antibacterial activity against Pseudomonas aeruginosa USF-1423 at 10 ug/mL. It is filed as functional, organism-based. Put shortly:
as §2

Data set [20] concerns Acinetobacter baumannii. Nature of the data set: Antibacterial activity against Acinetobacter baumannii USF-1403 at 5 ug/mL. The format is functional, organism-based. Put shortly:
as §2

The next data set deals with Klebsiella pneumoniae. Nature of the data set: Antibacterial activity against carbapenem-resistant Klebsiella pneumoniae USF-1433 at 100 ug/mL. It is filed as functional, organism-based. Put shortly: as §1
Data set [21] deals with Staphylococcus aureus. Nature of the data set: Antibacterial activity against methicillin-resistant Staphylococcus aureus CBD-635 at 25 ug/mL. It is filed as functional, organism-based. Put shortly: as §1
Data set [22] deals with Staphylococcus aureus. Nature of the data set: Antibacterial activity against methicillin-resistant Staphylococcus aureus CBD-635 at 10 ug/mL. The format is functional, organism-based. The method in brief:
as §1

Data set [23] is described as follows: Hemolytic activity in human erythrocytes at 155 uM after 1 hr. It is filed as ADME, cell-based. Particulars: erythrocyte.
Data set [24] has as its system Pseudomonas aeruginosa. Nature of the data set: Antibacterial activity against Pseudomonas aeruginosa PA14 assessed as inhibition of biofilm formation at 4.8 uM after 3 days by Styo-9/propidium iodide staining based confocal laser scanning microscopy. It is filed as functional, organism-based.
Data set [25] has as its system Staphylococcus aureus. Nature of the data set: Antibacterial activity against methicillin-resistant Staphylococcus aureus SAP0017 clinical isolate assessed as inhibition of biofilm formation at 4.8 uM after 3 days by Styo-9/propidium iodide staining based confocal laser scanning microscopy. It is filed as functional, organism-based.
Data set [26] deals with Pseudomonas aeruginosa. Nature of the data set: Antibacterial activity against Pseudomonas aeruginosa PA14 assessed as eradication of mature biofilm formation at 4.8 uM after 24 hrs by Styo-9/propidium iodide staining based confocal laser scanning microscopy. The format is functional, organism-based.
Data set [27] relates to Staphylococcus aureus. Nature of the data set: Antibacterial activity against methicillin-resistant Staphylococcus aureus SAP0017 clinical isolate assessed as eradication of mature biofilm formation at 4.8 uM after 24 hrs by Styo-9/propidium iodide staining based confocal laser scanning microscopy. It is filed as functional, organism-based.
In a further data set the test system is BJ. Nature of the data set: Cytotoxicity against human BJ cells assessed as reduction in cell viability at 150 uM after 48 to 72 hrs by Cell Titer-Glo Luminescent assay. The format is cell-based. The method in brief: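 BJ fibroblasts were seeded at 10,000 per well in EMEM with 10% FBS and incubated overnight at 37 °C, 5% CO2. Medium was then replaced with 2% FBS medium containing peptide (0.5–500 μM, final 1% DMSO). After 48 and 72 h, viability was read by CellTiter-Glo luminescence. Controls were 10 μM doxorubicin and 20% DMSO.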

Data set [28] concerns Pseudomonas aeruginosa. Nature of the data set: Ratio of MIC for Pseudomonas aeruginosa USF-1423 after 8 serial passages to MIC for Pseudomonas aeruginosa USF-1423 after 1st serial passage. It is filed as functional. The method in brief: (§3)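 Serial passage: exponential-phase cultures in MHB at about 10^6 CFU/mL final, started at ½ MIC of agent, incubated overnight at 37°C. An aliquot was moved each step to a 2-fold higher concentration, for 8 passages. MIC was determined at each step by broth microdilution. Vancomycin and ciprofloxacin were comparators. Three independent experiments.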

Data set [29] relates to Staphylococcus aureus. Nature of the data set: Ratio of MIC for methicillin-resistant Staphylococcus aureus CBD-635 after 8 serial passages to MIC for methicillin-resistant Staphylococcus aureus CBD-635 after 1st serial passage. It is filed as functional. The method in brief:
as §3

In data set [30] the test system is Staphylococcus aureus. Nature of the data set: Antibacterial activity against methicillin-resistant Staphylococcus aureus CBD-635 at 5 ug/mL. The format is functional, organism-based. Put shortly: as §1

Drawing on ChEMBL document CHEMBL3758153, “Identification of novel cyclic lipopeptides from a positional scanning combinatorial library with enhanced antibacterial and antibiofilm activities” (Eur J Med Chem, 2016), this text covers Activity, inhibition and Ratio for six compounds.

Activity calls are given as the source filed them. No cut-off for these calls is given here. Where a SMILES comes first, the peptide text is derived from it. Bridges are numbered along the chain shown (N, C = ends). [ ]: non-standard residue; d: D form. The star is where a group is joined. Dodecanoyl(12-guanidino) = N=C(N)NCCCCCCCCCCCC(=O)*; d(aThr) = C[C@@H](O)[C@@H](N)C(=O)O

Regarding `C[C@@H](O)[C@H]1NC(=O)[C@@H](CC(N)=O)NC(=O)[C@@H](CCCNC(=N)N)NC(=O)[C@H](Cc2c[nH]c3ccccc23)NC(=O)[C@@H](Cc2c[nH]c3ccccc23)NC(=O)C(NC(=O)CCCCCCCCCCCNC(=N)N)CNC1=O` (stereo not given in full), the outcome in the data set with Staphylococcus aureus [1], in the data set on Staphylococcus aureus [2] and in the data set with Staphylococcus aureus [3] was Active.

In the case of COLISTIN, the result with Enterococcus faecium [4], with Acinetobacter baumannii [5], in the data set with Pseudomonas aeruginosa [6], with Acinetobacter baumannii [7], in the data set on Pseudomonas aeruginosa [8] and in the data set with Enterococcus faecium [9] was Active. Moreover, the outcome in the data set on Enterococcus faecium [10], with Enterobacter cloacae [11], in the data set with Pseudomonas aeruginosa [12], in the data set with Enterobacter cloacae [13], in the data set with Pseudomonas aeruginosa [14] and in the data set with Staphylococcus aureus [2] was Active. Besides, the outcome with Acinetobacter baumannii [15], with Enterobacter cloacae [16], in the data set on Acinetobacter baumannii [17], in the data set with Enterococcus faecium [18], with Pseudomonas aeruginosa [19] and in the data set on Acinetobacter baumannii [20] was Active. Also, the result with Klebsiella pneumoniae was Active.

For the compound `CC(C)C[C@@H]1NC(=O)[C@@H](Cc2c[nH]c3ccccc23)NC(=O)C(NC(=O)CCCCCCCCCCCNC(=N)N)CNC(=O)[C@@H](CCCNC(=N)N)NC(=O)[C@@H](CC(N)=O)NC(=O)[C@@H](Cc2c[nH]c3ccccc23)NC1=O` (stereo not given in full), the outcome in the data set on Staphylococcus aureus [1], with Staphylococcus aureus [21], in the data set with Staphylococcus aureus [2] and in the data set on Staphylococcus aureus [3] was Active.

As for `CC(C)[C@@H]1NC(=O)[C@@H](C(C)C)NC(=O)[C@@H](NC(=O)CCCCCCCCCCCNC(=N)N)[C@@H](C)OC(=O)[C@@H](C)NC(=O)[C@@H](CC(N)=O)NC(=O)[C@@H]([C@@H](C)O)NC1=O` ({Dodecanoyl(12-guanidino)}-T[dV]V[d(aThr)][dN][dA]; ester 1-C), the outcome with Staphylococcus aureus [22], in the data set with Enterococcus faecium [4], in the data set on Staphylococcus aureus [1], in the data set on Acinetobacter baumannii [7], in the data set on Enterococcus faecium [9] and in the data set on Staphylococcus aureus [21] was Active. Further, the result with Staphylococcus aureus [2], in the data set on Pseudomonas aeruginosa [26] and in the data set on Staphylococcus aureus [27] was Active. Besides, the Activity entry (in [23]; with BJ) was “Toxic” in each case. The inhibition result in the data set with Pseudomonas aeruginosa [24] and in the data set with Staphylococcus aureus [25] was “Active” throughout.

For `CN[C@@H](CC(C)C)C(=O)N[C@H]1C(=O)N[C@@H](CC(N)=O)C(=O)N[C@H]2C(=O)N[C@H]3C(=O)N[C@H](C(=O)N[C@@H](C(=O)O)c4cc(O)cc(O)c4-c4cc3ccc4O)[C@H](O)c3ccc(c(Cl)c3)Oc3cc2cc(c3O[C@H]2O[C@@H](CO)[C@H](O)[C@@H](O)[C@@H]2O[C@@H]2C[C@@](C)(N)[C@@H](O)[C@@H](C)O2)Oc2ccc(cc2Cl)[C@H]1O`, the result with Staphylococcus aureus [22], in the data set with Staphylococcus aureus [1], with Acinetobacter baumannii [7], with Staphylococcus aureus [21], in the data set on Staphylococcus aureus [2] and in the data set on Staphylococcus aureus [30] was Active. In addition, the Ratio with Pseudomonas aeruginosa [28] and in the data set with Staphylococcus aureus [29] was 64 each time.

Take `CC[C@@H](C)[C@H]1NC(=O)[C@H](Cc2ccccc2)NC(=O)[C@@H](CC(C)C)NC(=O)C(NC(=O)CCCCCCCCCCCNC(=N)N)CNC(=O)[C@@H](CCCNC(=N)N)NC(=O)[C@@H](CC(N)=O)NC1=O` (stereo not given in full): the result with Staphylococcus aureus [1], with Staphylococcus aureus [2] and with Staphylococcus aureus [3] was Active.
